Data on 13 molecules can be found in ChEMBL document CHEMBL5126648, “Charting the Chemical Space of Acrylamide-Based Inhibitors of zDHHC20” (ACS Med Chem Lett, 2022).

Calls of active or inactive are those of the source. The rule behind the calls is not given here.

The target in data set [1] is T1, Palmitoyltransferase ZDHHC20 (Homo sapiens, UniProt Q5W0Z9).
T1 sequence (Q5W0Z9 whole entry): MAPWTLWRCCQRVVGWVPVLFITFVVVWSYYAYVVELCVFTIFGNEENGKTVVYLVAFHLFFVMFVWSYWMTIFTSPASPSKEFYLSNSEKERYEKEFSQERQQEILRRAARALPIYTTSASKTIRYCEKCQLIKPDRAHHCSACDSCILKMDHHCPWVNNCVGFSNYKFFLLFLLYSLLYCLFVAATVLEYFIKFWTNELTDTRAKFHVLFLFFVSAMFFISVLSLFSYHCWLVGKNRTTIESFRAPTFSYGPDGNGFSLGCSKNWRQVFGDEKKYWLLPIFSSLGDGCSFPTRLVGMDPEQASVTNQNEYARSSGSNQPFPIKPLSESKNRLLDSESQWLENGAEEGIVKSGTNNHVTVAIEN
The experiment in a line: Inhibition of human myc-His6-tagged zDHHC20 expressed in HEK293T cells using 5-FAM-GTQGCMGLPCVVM-COOH as substrate preincubated for 1 hr followed by substrate addition and measured at 1 min interval for 2 hrs in presence of palmitoyl-CoA by fluorescence polarization assay. The gist of the method:
(§1)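 Purified zDHHC20 run in the acyl-cLIP assay, an earlier adaptation by the same group. Enzyme-mediated acylation of a peptide is read as polarized fluorescence.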

Data set [2] in a line: Lipophilicity, log P of compound. The conditions noted are these: octanol/water. The format is physicochemical.
Data set [3] addresses T2, Palmitoyltransferase ZDHHC2 (Homo sapiens) (UniProt Q9UIJ5).
T2 sequence (whole entry): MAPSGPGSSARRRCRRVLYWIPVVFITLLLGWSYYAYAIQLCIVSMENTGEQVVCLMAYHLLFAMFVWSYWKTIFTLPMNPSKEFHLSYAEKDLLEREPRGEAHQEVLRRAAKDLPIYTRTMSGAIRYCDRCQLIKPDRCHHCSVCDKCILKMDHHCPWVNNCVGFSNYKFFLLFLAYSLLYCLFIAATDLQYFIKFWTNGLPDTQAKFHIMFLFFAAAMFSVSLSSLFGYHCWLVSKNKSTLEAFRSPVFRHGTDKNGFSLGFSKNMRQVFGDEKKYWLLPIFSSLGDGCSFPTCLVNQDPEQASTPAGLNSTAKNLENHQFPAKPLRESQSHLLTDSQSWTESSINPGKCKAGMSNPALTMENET
Nature of the data set: Inhibition of human myc-His6-tagged zDHHC2 expressed in HEK293T cells at 10 uM using 5-FAM-GTQGCMGLPCVVM-COOH as substrate preincubated for 30 mins followed by substrate addition and measured at 1 min interval for 2 hrs in presence of palmitoyl-CoA by fluorescence polarization assay. The following applies: time 150.0 min. (In general: In fluorescence polarisation assays a small probe gives low polarisation when free and higher when bound to something large.)

Data set [4] concerns the target T3, Palmitoyltransferase ZDHHC2 (Homo sapiens, UniProt Q9UIJ5).
T3 sequence (Q9UIJ5 whole entry): T2 sequence (whole entry)
Nature of the data set: Inhibition of human myc-His6-tagged zDHHC2 expressed in HEK293T cells using 5-FAM-GTQGCMGLPCVVM-COOH as substrate preincubated for 30 mins followed by substrate addition and measured at 1 min interval for 2 hrs in presence of palmitoyl-CoA by fluorescence polarization assay.

In data set [5] the target is T2, Palmitoyltransferase ZDHHC2 (Homo sapiens). The experiment in a line: Binding affinity to human myc-His6-tagged zDHHC2 expressed in HEK293T cells at 1 uM measured after 1 hr by TAMRA-azide-labelled in-gel fluorescence analysis. Format: cell-based. A digest of the protocol:
(§2)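 Myc-tagged enzyme overexpressed in HEK293T cells; cells treated with probe at 1 μM for 1 h. Lysates then clicked to TAMRA-azide, proteins resolved by SDS-PAGE and read by in-gel fluorescence. Expression checked by anti-myc Western blot. n = 2.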

Data set [6] has as its target T4, Palmitoyltransferase ZDHHC20 (Homo sapiens) (UniProt Q5W0Z9).
T4 sequence (whole entry): T1 sequence (Q5W0Z9 whole entry)
The experiment in a line: Binding affinity to human myc-His6-tagged zDHHC20 expressed in HEK293T cells at 1 uM measured after 1 hr by TAMRA-azide-labelled in-gel fluorescence analysis. The format is cell-based. The gist of the method: as §2

Data set [7] concerns the target T4, Palmitoyltransferase ZDHHC20 (Homo sapiens). The experiment in a line: Inhibition of human myc-His6-tagged zDHHC20 expressed in HEK293T cells at 10 uM using 5-FAM-GTQGCMGLPCVVM-COOH as substrate preincubated for 1 hr followed by substrate addition and measured at 1 min interval for 2 hrs in presence of palmitoyl-CoA by fluorescence polarization assay. The conditions noted are these: time 3.0 hrs. A digest of the protocol: as §1

By IC50 is commonly meant the concentration that inhibits the measured activity by half. As a reminder, the logP is the decadic logarithm of the partition coefficient of the neutral form, usually between octanol and water. A lower logP goes with lower lipophilicity. The term inhibition denotes how much of the control response was suppressed.

Consider `C=CC(=O)N(CC#N)CCOCCCCCCCCCCC`, for which the IC50 in data set [1] came to 1970 nM. The logP in data set [2] was found to be 4.1. In addition, in data set [3], the inhibition entry is “Active”.

For `CCCCCCCCCCCCCCC(Br)C(=O)O` (centres undefined), the IC50 turned out to be 5550 nM in data set [1] and 2020 nM in data set [4].

`CCCCCCCCCCCCCCNC(=O)/C=C\C(=O)OCc1cn(CCCNC(=O)CCNC(=O)[C@H](O)C(C)(C)CO)nn1`: the IC50 in data set [1] was 9730 nM. The same molecule registered a logP in data set [2] of 3.33.

Consider `C#CCOC(=O)/C=C\C(=O)NCCCCCCCCCCCCCC`, for which the half-inhibitory concentration (IC50) in data set [1] turned out to be 3430 nM. Also, the inhibition result in data set [3] is “Active”. Further, the result in data set [5] and in data set [6] was Active.

As for `CCCCCCCCCCCCCCNC(=O)/C=C\C(=O)OCc1cn(CCOCCOCCOCCO)nn1`, in data set [7], the inhibition entry is “Active”. The molecule also showed a logP in data set [2] of 4.55.

Take `CCCCCCCCCCCCCCNC(=O)/C=C\C(=O)OC`: the inhibition result in data set [7] was “Active”.

`C=CC(=O)NCCCCCCCCCCCCCC`: the IC50 in data set [1] came out at 21400 nM; in data set [4], 59900 nM.

`CCCCCCCCCCCCCCNC(=O)/C=C\C(=O)OCC#N`: the IC50 in data set [1] came out at 2870 nM; in data set [4] it was 2660 nM.

For `C#CCN(CCCCCCCCCCCCCC)C(=O)C=C`, the result in data set [5] and in data set [6] was Active.

In the case of `CCCCCCCCCCCCCCN(CC#N)C(=O)/C=C\C(=O)O`, in data set [1], the IC50 was found to be 3450 nM.

For the molecule `C#CCOC(=O)/C=C/C(=O)NCCCCCCCCCCCCCC`, the result in data set [5] and in data set [6] was Active.

As for `C=CC(=O)N(CC#N)CCCCCCCCCCCCCC`, the IC50 in data set [1] worked out at 1350 nM; in data set [4] it was 590 nM. In addition, the logP in data set [2] turned out to be 5.48. The inhibition entry in data set [3] was “Active”.

Consider `CCCCCCCCCCCCCCNC(=O)/C=C\C(=O)Oc1ccccc1`, for which the inhibition in data set [7] was 50%. Besides, the IC50 in data set [4] amounted to 2020 nM.
